Assay results from different studies.
Lines come from different studies, so protocols differ.
Cell line: HT-29
Effect on: cell growth or viability

COc1c2c(cc3c1OCO3)[C@]13C=C[C@H](OC)C[C@@H]1[N@](C2)C[C@H]3OC(=O)c1ccc2ccccc2c1 — IC50 (WST-1): > 10 µM
COc1cc2c(c3c1C(=O)C[C@@H](c1ccccc1)O3)[C@H]1[C@@H](O2)OC(C)(C)[C@@H]1OC(C)=O — IC50 (SRB; 72 h): > 10 µM
O=C(N/N=C1\C(=O)N(Cc2ccccc2)c2ccc(Br)cc21)c1cc2ccccc2[nH]1 — IC50: 2.26 µM
COc1c2c(cc3c1OCO3)[C@]13C=C[C@H](OC)C[C@@H]1[N@](C2)C[C@H]3OC(=O)c1ccoc1 — IC50 (WST-1): > 10 µM
COc1ccc2[nH]cc(CCNc3nccc(Nc4cccc5c4ccn5C)n3)c2c1 — IC50 (fluorescence; 72 h): 0.0039 µM
COc1ccc2c(c1)/C(=N/NC(=O)c1cc3ccccc3[nH]1)C(=O)N2Cc1ccccc1 — IC50: 2.28 µM
c1ccc2c(c1)[I+]c1ccccc1-2 — IC50 (trypan blue; 48 h): ~0.1 µM
COc1cc2c(O[C@@H]3O[C@H](CO)[C@@H](O)[C@H](O)[C@H]3O)c3c(c(-c4ccc5c(c4)OCO5)c2cc1OC)C(=O)OC3 — IC50: 12 µM
CCCCCCCC(=O)SCC/C=C/[C@@H]1CC(=O)NCc2nc(cs2)C2=N[C@@](C)(CS2)C(=O)N[C@@H](C(C)C)C(=O)O1 — IC50 (resazurin; 48 h): 0.0162 µM
O=C(N/N=C1\C(=O)N(Cc2ccccc2)c2ccc(F)cc21)c1cc2ccccc2[nH]1 — inhibition (30 µM): 94.3%
N.N.[Cl][Pt][Cl] — IC50 (SRB; 48 h): 20 µM
